Laboratory results published in ChEMBL document CHEMBL4190393, “Specific Stereoisomeric Conformations Determine the Drug Potency of Cladosporin Scaffold against Malarial Parasite” (J Med Chem, 2018).

Assays:
Lysine--tRNA ligase [1] = molecular target: Lysine--tRNA ligase (Plasmodium falciparum (isolate 3D7), UniProt Q8IDJ8); assay: Inhibition of Plasmodium falciparum KRS expressed in Escherichia coli BL21 using tRNA(Lys) as substrate after 45 mins in presence of L-lysine by AMP-GLO assay
Lysine--tRNA ligase [2] = molecular target: T1, Lysine--tRNA ligase (Homo sapiens, UniProt Q15046); assay: Binding affinity to human KRS expressed in Escherichia coli BL21 by thermal shift assay
In short: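 Protein thermal shift assay with Hs-KRS at 4 μM in the presence of L-lysine; binding read out as the shift in melting temperature (ΔTm, °C) produced by each ligand.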
Target sequence in this assay (Q15046 2-597 limits assumed): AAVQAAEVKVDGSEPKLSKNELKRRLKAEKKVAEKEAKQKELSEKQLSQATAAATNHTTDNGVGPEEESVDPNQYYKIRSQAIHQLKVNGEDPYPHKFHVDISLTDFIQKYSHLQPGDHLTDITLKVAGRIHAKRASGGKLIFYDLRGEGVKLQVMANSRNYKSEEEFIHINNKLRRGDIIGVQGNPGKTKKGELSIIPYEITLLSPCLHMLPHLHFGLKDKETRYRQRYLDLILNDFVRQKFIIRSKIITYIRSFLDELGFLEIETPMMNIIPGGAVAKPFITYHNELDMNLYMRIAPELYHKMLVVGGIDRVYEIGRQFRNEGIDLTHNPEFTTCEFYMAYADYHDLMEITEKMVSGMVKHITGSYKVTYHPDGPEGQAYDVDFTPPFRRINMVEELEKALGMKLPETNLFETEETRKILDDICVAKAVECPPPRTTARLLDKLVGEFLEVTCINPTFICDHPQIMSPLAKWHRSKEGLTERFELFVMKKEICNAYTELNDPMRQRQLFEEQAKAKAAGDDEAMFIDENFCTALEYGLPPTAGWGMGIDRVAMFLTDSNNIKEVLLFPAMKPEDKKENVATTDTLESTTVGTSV

[3] = molecular target: Lysine--tRNA ligase (Plasmodium falciparum (isolate 3D7)) (UniProt Q8IDJ8); assay: Binding affinity to Plasmodium falciparum KRS expressed in Escherichia coli BL21 by thermal shift assay
Lysine--tRNA ligase (Plasmodium falciparum (isolate 3D7)), sequence (Q8IDJ8 1-583): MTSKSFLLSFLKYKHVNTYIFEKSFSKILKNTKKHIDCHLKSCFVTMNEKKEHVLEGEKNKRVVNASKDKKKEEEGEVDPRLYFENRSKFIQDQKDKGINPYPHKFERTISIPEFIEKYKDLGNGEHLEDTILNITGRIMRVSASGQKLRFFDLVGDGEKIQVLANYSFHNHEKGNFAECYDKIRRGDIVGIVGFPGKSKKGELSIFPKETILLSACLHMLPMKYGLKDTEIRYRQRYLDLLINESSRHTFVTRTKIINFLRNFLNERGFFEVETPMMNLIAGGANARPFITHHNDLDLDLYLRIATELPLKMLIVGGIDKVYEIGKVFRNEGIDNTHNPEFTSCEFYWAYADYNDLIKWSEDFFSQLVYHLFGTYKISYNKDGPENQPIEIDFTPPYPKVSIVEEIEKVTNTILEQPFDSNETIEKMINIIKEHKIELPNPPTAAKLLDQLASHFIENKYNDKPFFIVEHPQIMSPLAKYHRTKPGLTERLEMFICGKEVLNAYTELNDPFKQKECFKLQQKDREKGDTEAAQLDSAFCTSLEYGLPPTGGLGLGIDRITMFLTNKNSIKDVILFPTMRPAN
In short: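 Protein thermal shift assay with PfKRS at 2 μM in the presence of L-lysine. Binding is reported as the shift in melting temperature (ΔTm, °C) of the enzyme when the compound is added.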

Plasmodium falciparum = assay: Antiparasitic activity against Plasmodium falciparum 3D7 infected in human erythrocytes after 48 hrs by SYBR green-1 staining based assay; type: functional, organism-based; details: 3D7, 48 h
Lysine--tRNA ligase [4] = molecular target: T1, Lysine--tRNA ligase; assay: Inhibition of human KRS expressed in Escherichia coli BL21 using tRNA(Lys) as substrate after 1 hr in presence of L-lysine by AMP-GLO assay
Target sequence in this assay (Q15046 whole entry): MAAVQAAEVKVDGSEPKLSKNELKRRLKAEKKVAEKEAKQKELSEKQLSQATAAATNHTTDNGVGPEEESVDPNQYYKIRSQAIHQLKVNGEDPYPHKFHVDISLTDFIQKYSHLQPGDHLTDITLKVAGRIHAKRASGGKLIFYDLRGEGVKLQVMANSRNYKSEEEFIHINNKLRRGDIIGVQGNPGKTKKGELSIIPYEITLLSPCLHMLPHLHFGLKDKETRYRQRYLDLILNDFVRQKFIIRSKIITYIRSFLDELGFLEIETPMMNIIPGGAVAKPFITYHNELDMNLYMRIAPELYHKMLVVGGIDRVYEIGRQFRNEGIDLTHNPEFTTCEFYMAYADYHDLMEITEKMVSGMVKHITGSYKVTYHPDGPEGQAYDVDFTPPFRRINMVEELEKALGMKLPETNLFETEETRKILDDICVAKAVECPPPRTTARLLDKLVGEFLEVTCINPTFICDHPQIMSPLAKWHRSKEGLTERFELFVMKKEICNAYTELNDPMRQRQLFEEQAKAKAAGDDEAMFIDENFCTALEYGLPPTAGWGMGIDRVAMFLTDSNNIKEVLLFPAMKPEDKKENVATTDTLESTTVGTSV

[5] = Selectivity ratio of IC50 for human KRS to IC50 for Plasmodium falciparum KRS

Lysine--tRNA ligase (Plasmodium falciparum (isolate 3D7), UniProt Q8IDJ8), sequence (Q8IDJ8 whole entry): as the sequence (Q8IDJ8 1-583) above

SMILES | IC50 (Lysine--tRNA ligase [1]) [µM] | ΔTm (Lysine--tRNA ligase [2]) [°C] | ΔTm [3] [°C] | EC50 (Plasmodium falciparum) [µM] | IC50 (Lysine--tRNA ligase [4]) [µM] | Ratio IC50 [5]
C[C@H]1CCC[C@@H](C[C@H]2Cc3cc(O)cc(O)c3C(=O)O2)O1 | 5.8 | 0.1 | 15.6 | 1.1 | > 100 | –
C[C@@H]1CCC[C@H](C[C@@H]2Cc3cc(O)cc(O)c3C(=O)O2)O1 | 21.3 | 0.3 | 11.8 | > 2 | > 100 | –
C[C@@H]1CCC[C@@H](C[C@H]2Cc3cc(O)cc(O)c3C(=O)O2)O1 | 7.25 | 1.1 | 13.5 | 1.15 | > 100 | –
C[C@H]1CCC[C@H](C[C@@H]2Cc3cc(O)cc(O)c3C(=O)O2)O1 | 4.64 | 0.5 | 14.3 | 1.6 | > 100 | –
C[C@@H]1CCC[C@H](C[C@H]2Cc3cc(O)cc(O)c3C(=O)O2)O1 | 0.29 | 1 | 16.2 | 0.27 | > 100 | –
C[C@H]1CCC[C@@H](C[C@@H]2Cc3cc(O)cc(O)c3C(=O)O2)O1 | 29 | 1.1 | 11.4 | > 2 | > 100 | –
C[C@@H]1CCC[C@@H](C[C@@H]2Cc3cc(O)cc(O)c3C(=O)O2)O1 | 50 | -0.9 | 7.9 | > 2 | > 100 | –
C[C@H]1CCC[C@H](C[C@H]2Cc3cc(O)cc(O)c3C(=O)O2)O1 [CLADOSPORIN] | 0.12 | 1.3 | 17.3 | 0.04 | 105 | 840
